Bfl-1 A1 inh: inhibitors of the anti-apoptotic protein A1, read as caspase activation; MEF A1-2A-BIM cells, Caspase-Glo 3/7 luminescence, 3 h; percent of clofoctol response, vehicle zero; AID 2462; hit rate 0.066% among 330,000; caspase activation, % (no concentration beside the values);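 active means over half of replicate activation scores above 10%, or exactly half above 10 with the replicate mean above 10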
CHOP inh: inhibitors of CHOP induction in ER stress response; inhibition, % at 10 µM; CHO-K1 CHOP-promoter luciferase, tunicamycin-induced, 15-18 h; hit rate 3.8% among 220,000;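 active means compounds that reduced the stress-induced luciferase reporter signal by more than about 70% of percent inhibition, limit read from the data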
XBP1 UPR activ: activators of adaptive arm of unfolded protein response (XBP1); CHO-XBP1 luciferase reporter, IRE1-XBP1 UPR activation, luminescence; percent of tunicamycin response, DMSO as zero; activation, % at 20 µM; AID 463104; hit rate 0.33% among 330,000;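 active means versus positive control, 20 µM dose yields 30% or more activation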
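Material: CHO cell line with stable XBP1 luciferase reporter; schedule: 16-18 h cell attachment at 37 °C, then 6 h compound exposure; signal: glow luminescence from Steady-Glo reagent; medium: serum-containing F12 medium, 10% FBS; benchmarks: tunicamycin 10 µg/mL and vehicle-only wells; read-out: percent activation relative to tunicamycin reference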
UPR CHOP act: apoptotic UPR (CHOP) activation. CHO-CHOP luciferase reporter, luminescence; percent of tunicamycin response over DMSO baseline. activation, % at 10 µM. hit rate 0.34% among 330,000. AID 449763;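 active means at 10 µM dose, activation of 40% or more, normalized to positive control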
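Assay system: CHO-CHOP cells, stable luciferase reporter of PERK-eIF2a-CHOP signalling / Buffer or medium: F12 plus 10% serum / Compound dosing: one dose, 10 µM in 0.5% DMSO / Times: 6 h compound treatment, 37 °C / Technique: luciferase luminescence / Read-out: % reporter activation, DMSO baseline versus tunicamycin full activation / Benchmarks: tunicamycin and DMSO controls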
CHOP inh conf: confirmation of CHOP induction inhibitors. shares compounds with CHOP inh. CHO-CHOP promoter luciferase reporter, tunicamycin-induced, luminescence. inhibition, % at 10 µM. hit rate 45% among 2,100;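 active means mean of three repeat readings of reporter signal inhibition above a set limit, cut at about 70% in these data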
A number is an active result; 0 = inactive; - = not tested or not shown. The entries come from a sample that favours hits as a whole.

SMILES | Bfl-1 A1 inh | CHOP inh | XBP1 UPR activ | UPR CHOP act | CHOP inh conf
Nc1nc(Nc2ccccc2)nc2c1ncn2[C@@H]1O[C@H](CO)[C@H](O)C1O (stereo not given in full) | - | 0 | - | - | -
CCc1ccc(NSc2ccccc2[N+](=O)[O-])cc1 | 0 | 102 | 0 | 0 | 0
CCCn1c(N)c(N(CCOC)C(=O)CSCC(=O)Nc2ccc(OC)cc2)c(=O)[nH]c1=O | 0 | - | 0 | 0 | -
O=c1[nH]c(CSc2ncc(C(F)(F)F)cc2Cl)nc2ccccc12 | 0 | 0 | 0 | 0 | -
C=C1C(=O)C=C2CN(C(=O)c3ccccc3)[C@@](Cc3ccc(F)cc3)(C(=O)OC)[C@@H]12 | 0 | 109 | 0 | 0 | 128
CCCc1cc2c(cc1NC(=O)c1ccc(C(C)(C)C)cc1)OCO2 | 0 | 0 | 0 | 0 | -
O=C(/C=C/c1cccc(Cl)c1)c1nc2ccccc2[nH]1 | 0 | 102.4 | 0 | 0 | 0
CC1(c2ccccc2)CC(C)(C)N2C(=O)/C(=C3\SC(=S)NC3=O)c3cccc1c32 (stereo not given) | 0 | 97 | - | - | 82
CCCc1cc(=O)oc2cc(C)cc(O)c12 | 0 | 0 | 0 | 0 | -
CN(C)c1ccc(Sc2nnc(NC(=O)Nc3ccc(Cl)cc3Cl)s2)cc1 | 0 | 100 | 0 | 0 | 0
Nc1cccc(Nc2nc(OC(C(F)(F)F)C(F)(F)F)nc(OC(C(F)(F)F)C(F)(F)F)n2)c1 | 0 | 100.0 | 0 | 0 | 117.1
Cc1ccc(NC(=O)C(=O)NCc2ccc(/C=C(/C#N)C(=O)NCc3cccnc3)o2)cc1 | 0 | 0 | 0 | 0 | -
COCCCNC(=O)/C(C#N)=C/c1c(N2CCN(c3ccccc3)CC2)nc2ccccn2c1=O | 0 | - | 0 | 0 | -
O=C(NC(=S)Nc1ccc2oc(-c3cccnc3)nc2c1)c1cccc(Cl)c1 | 0 | 99 | 0 | 0 | 0
CCCOC(=O)CSc1nnc(-c2ccc(Cl)cc2Cl)o1 | 0 | 98 | 0 | 0 | 0
O=[N+]([O-])c1ccc(O)c(/C=N/Nc2ccccc2Cl)c1 | 0 | 96 | 0 | 0 | 125
COc1ccc(/C=N/n2c(N)nc(-c3ccccc3)c2-c2ccccc2)cc1 | 0 | 104 | 0 | 0 | 0
O=C1C(Cl)=C(N2CCCCCC2)C(=O)N1c1ccc(Cl)cc1 | 0 | - | 0 | 0 | -
CCOc1cc(/C=C2/C(=O)ON=C2C)ccc1OCc1ccc(F)cc1 | 0 | 99 | 0 | 0 | 124
CCn1c(=O)c(C(=O)Nc2ccccc2)c(O)c2ccccc21 | 0 | - | 0 | 0 | -
CC1N(C(=O)N2CCOCC2)CCN1S(=O)(=O)c1cccc(C(F)(F)F)c1 (stereo not given) | 0 | - | 0 | 0 | -
CCCCn1c(-c2nonc2N)nc2ccccc21 | 0 | 100 | 0 | 0 | 0
Cc1occc1C(=O)Nc1sc2c(c1C(N)=O)CCCCC2 | 0 | 96.2 | 0 | 0 | 0
C/C(N)=C(/C#N)C(=O)COC(=O)C1CCC(C(C)(C)C)CC1 (stereo not given) | 0 | 97 | 0 | 0 | 87
CCOc1ccccc1NC(=O)C1COc2ccccc2O1 (stereo not given) | 0 | - | 0 | 0 | -
SMILES | Bfl-1 A1 inh | CHOP inh | XBP1 UPR activ | UPR CHOP act | CHOP inh conf
CCC(C)(C)NC(=O)C(c1cccn1C)N(Cc1ccc(OC)cc1)C(=O)Cn1nnc2ccccc21 (stereo not given) | 0 | 103.3 | 0 | 0 | 0
Nc1ccc(SC(F)(F)F)cc1C(=O)c1ccccc1 | 0 | 104 | 0 | 0 | 111
COc1ccc(/C=C2\C(=O)NC(=S)N2C(=O)c2ccc(F)cc2)cc1 | 0 | 97 | - | - | 0
C/C(N)=C(/C#N)C(=O)COC(=O)CC1CCCC1 | 0 | - | 0 | 0 | -
O=C(/C=C/c1ccccc1)NC(NC(=S)Nc1ccc(C(=O)O)cc1)C(Cl)(Cl)Cl (stereo not given) | 0 | 0 | 0 | 0 | -
O=C(CSc1ccc2nnc(CCNC(=O)c3ccc(F)cc3)n2n1)NCC1CCCO1 (stereo not given) | 0 | - | 0 | 0 | -
CCOC(=O)c1ccc(N=Cc2nc(-c3ccccc3)oc2OC(C)=O)cc1 | 0 | 106 | 0 | 0 | 0
O=C(Nc1cccc(S(=O)(=O)N2CCCCC2)c1)C1COc2ccccc2O1 (stereo not given) | 0 | - | 0 | 0 | -
N#C/C(=C\c1ccc(F)cc1)c1nc(-c2ccco2)cs1 | 0 | 104.7 | 0 | 0 | 0
COc1cc(/C=N/Nc2snc(SC)c2C#N)cc(OC)c1OC | 0 | 0 | 0 | 0 | -
CCCn1c(/N=C/c2c[nH]c3ccccc23)nc2ccccc21 | 0 | 105 | 0 | 0 | 0
Cc1ccc(C(=O)Oc2oc(-c3ccco3)nc2C=Nc2ccccc2)cc1 | - | 102 | - | - | 0
COc1ccc(NC(=O)C(=O)NCc2ccncc2)c(OC)c1 | 0 | 0 | 0 | 0 | -
O=C(c1ccc2c3c(cccc13)C(=O)N(O)C2=O)N1CCCCC1 | 0 | 98 | 0 | 0 | 109
CCN(c1ccccc1)S(=O)(=O)c1csc(C(N)=O)c1 | 0 | - | 0 | 0 | -
CCOC(=O)c1c(CSc2nc(C)cc(C)c2C#N)n(C)c2cc(Br)c(OC(C)=O)cc12 | 0 | 0 | 0 | 0 | -
CCC(C)(C)NC(=O)C(c1cccn1C)N(Cc1ccccc1)C(=O)Cn1nnc2ccccc21 (stereo not given) | - | 0 | - | - | -
CN(/N=C/c1ccncc1)c1cnn(-c2ccc(F)c(Cl)c2)c(=O)c1Cl | 0 | 100 | 0 | 0 | 0
COc1ccc(N2C(=O)CC(Sc3nc4ccccc4s3)C2=O)cc1 (stereo not given) | 0 | 0 | 0 | 0 | -
Cc1cccc2c1N(CCOc1ccc(C(C)(C)C)cc1)C(=O)C2=O | 0 | 99.8 | 0 | 0 | 0
Cc1ccc(C(=O)Nc2nc3ccccc3c(=O)s2)cc1 | 0 | 102 | 0 | 0 | 0
COc1ccc(N2CCN(C(=O)c3cn(Cc4ccccc4)nc3-c3cccnc3)CC2)cc1 | 0 | - | 0 | 0 | -
CCOC(=O)CS(=O)(=O)c1nc(-c2ccc(F)cc2)cc(C(F)(F)F)n1 | 0 | - | 0 | 0 | -
Cc1c(C2C(C#N)=C(N)N(c3cccc([N+](=O)[O-])c3)C3=C2C(=O)CCC3)cnn1C (stereo not given) | 0 | 0 | 0 | 0 | -
O=C1C=CC(=O)N1c1ccc(OC(F)F)cc1 | 0 | 107 | - | - | 0
CCCOc1ccc(C=Nc2ccc(OC)c(S(=O)(=O)N3CCOCC3)c2)c(O)c1 | 0 | - | 0 | 0 | -
CC(=O)N(Cc1cc(=O)[nH]c2ccccc12)c1ccc(C)cc1 | 0 | 0 | 0 | 0 | -
Cc1ccc(Cl)c(OCC(=O)NCC(c2cccs2)N2CCOCC2)c1 (stereo not given) | 0 | - | 0 | 0 | -
COc1cccc2cc(/C(=N/O)c3ccc(Br)cc3)oc12 | 0 | 106 | 0 | 0 | 0
CC(C)Nc1oc(-c2cccc3ccccc23)nc1C#N | 0 | 100 | 0 | 0 | 0
